Our source for the inhibition and Activity values is ChEMBL document CHEMBL3739303, “Targeting the Src Homology 2 (SH2) Domain of Signal Transducer and Activator of Transcription 6 (STAT6) with Cell-Permeable, Phosphatase-Stable Phosphopeptide Mimics Potently Inhibits Tyr641 Phosphorylation and Transcriptional Activity” (J Med Chem, 2015).

Structures are written as SMILES. Calls of active or inactive are those of the source. The rule behind the calls is not given here. Some results are limits rather than exact numbers.

For one data set, the species on record is Mus musculus. Description: Inhibition of IL2-induced STAT5 phosphorylation at Y694 in CD4+ T lymphocytes isolated from C57BL/6J mouse at 0.5 to 5 uM preincubated for 2 hrs followed by activation with plate-bound anti-CD3/anti-CD28 and IL2 for 15 mins by Western blot analysis. The data set is classed as cell-based. The method, boiled down: (§1)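 CD4+ T cells from C57BL/6J mice, sorted by AutoMACS; activated 15 min with plate-bound anti-CD3 and/or anti-CD28 with IL-2, IL-6 or IL-4; lysed with protease inhibitors plus 10 mM NaF and 1 mM Na3VO4; Bradford-normalised immunoblots for pSTAT1 (Tyr701), pSTAT5 (Tyr694), pSTAT6 (Tyr641) and total STATs.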
On the technique in general: A western blot detects proteins with antibodies after separation by electrophoresis.

Data set [1] addresses T1, Signal transducer and activator of transcription 6 (Homo sapiens) (UniProt P42226).
T1 sequence (whole entry): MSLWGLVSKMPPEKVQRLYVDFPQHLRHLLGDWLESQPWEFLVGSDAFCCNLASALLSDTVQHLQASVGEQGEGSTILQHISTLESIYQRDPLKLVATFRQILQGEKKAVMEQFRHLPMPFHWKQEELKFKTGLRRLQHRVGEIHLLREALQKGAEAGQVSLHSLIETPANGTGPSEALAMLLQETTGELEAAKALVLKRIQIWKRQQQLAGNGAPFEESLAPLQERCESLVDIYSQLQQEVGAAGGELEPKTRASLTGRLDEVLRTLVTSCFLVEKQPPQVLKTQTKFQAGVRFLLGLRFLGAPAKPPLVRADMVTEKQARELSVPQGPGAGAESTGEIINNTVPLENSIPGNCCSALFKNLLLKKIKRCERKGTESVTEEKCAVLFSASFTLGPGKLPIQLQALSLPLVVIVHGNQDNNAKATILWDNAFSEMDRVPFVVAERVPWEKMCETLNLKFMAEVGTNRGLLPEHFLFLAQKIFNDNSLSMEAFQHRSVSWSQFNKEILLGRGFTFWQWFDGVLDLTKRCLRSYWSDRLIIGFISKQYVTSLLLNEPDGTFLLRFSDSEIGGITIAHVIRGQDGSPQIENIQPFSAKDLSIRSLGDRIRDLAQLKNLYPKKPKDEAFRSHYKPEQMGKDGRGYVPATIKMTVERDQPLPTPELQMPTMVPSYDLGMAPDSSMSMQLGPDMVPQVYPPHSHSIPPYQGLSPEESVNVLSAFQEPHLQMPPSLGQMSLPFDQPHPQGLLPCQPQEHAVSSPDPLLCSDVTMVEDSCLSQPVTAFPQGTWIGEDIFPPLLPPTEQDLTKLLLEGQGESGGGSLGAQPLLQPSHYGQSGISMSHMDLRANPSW
Kind of data set: Inhibition of IL4-induced STAT6 phosphorylation at tyrosine 641 in human Beas-2B cells at 0.05 to 5 uM incubated for 2 hrs followed by stimulation with IL4 for 1 hr by Western blot assay. It is filed as cell-based. The method, boiled down:
(§2)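 Beas-2B seeded at 3.0 × 10^5 cells/well the day before; prodrugs from DMSO stocks added to final concentrations for 2 h, then IL-4 (2 ng/mL) for 1 h. PBS-washed cells lysed with PMSF, protein by modified Lowry; blots blocked in 3% BSA/TBST, probed for pSTAT6 (Tyr641), stripped and reprobed for total STAT6; ECL on X-ray film.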

The target in data set [2] is RAC-alpha serine/threonine-protein kinase (Homo sapiens) (UniProt P31749). Description: Inhibition of EGF-induced AKT phosphorylation at S473 in human MDA-MB-468 cells at 100 nM incubated for 2 hrs followed by stimulation with EGF for 1 hr by Western blot assay. The data set is classed as cell-based.
Chain of RAC-alpha serine/threonine-protein kinase (Homo sapiens) (P31749 whole entry): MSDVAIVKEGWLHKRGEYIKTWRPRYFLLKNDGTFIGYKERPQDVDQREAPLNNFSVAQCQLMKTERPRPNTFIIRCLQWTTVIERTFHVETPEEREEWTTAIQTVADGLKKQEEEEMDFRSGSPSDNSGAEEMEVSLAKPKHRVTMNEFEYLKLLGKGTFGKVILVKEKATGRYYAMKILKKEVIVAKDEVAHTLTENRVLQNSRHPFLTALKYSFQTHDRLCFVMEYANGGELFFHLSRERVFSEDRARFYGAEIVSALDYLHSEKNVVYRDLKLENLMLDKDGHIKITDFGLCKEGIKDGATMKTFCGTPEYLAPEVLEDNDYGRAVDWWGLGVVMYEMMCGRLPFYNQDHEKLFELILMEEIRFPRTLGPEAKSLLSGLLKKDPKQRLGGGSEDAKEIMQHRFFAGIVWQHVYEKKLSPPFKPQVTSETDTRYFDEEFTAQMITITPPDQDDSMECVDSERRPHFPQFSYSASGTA
For data set [3], the target named is T2, Signal transducer and activator of transcription 1 (Mus musculus) (UniProt P42225).
T2 sequence (whole entry): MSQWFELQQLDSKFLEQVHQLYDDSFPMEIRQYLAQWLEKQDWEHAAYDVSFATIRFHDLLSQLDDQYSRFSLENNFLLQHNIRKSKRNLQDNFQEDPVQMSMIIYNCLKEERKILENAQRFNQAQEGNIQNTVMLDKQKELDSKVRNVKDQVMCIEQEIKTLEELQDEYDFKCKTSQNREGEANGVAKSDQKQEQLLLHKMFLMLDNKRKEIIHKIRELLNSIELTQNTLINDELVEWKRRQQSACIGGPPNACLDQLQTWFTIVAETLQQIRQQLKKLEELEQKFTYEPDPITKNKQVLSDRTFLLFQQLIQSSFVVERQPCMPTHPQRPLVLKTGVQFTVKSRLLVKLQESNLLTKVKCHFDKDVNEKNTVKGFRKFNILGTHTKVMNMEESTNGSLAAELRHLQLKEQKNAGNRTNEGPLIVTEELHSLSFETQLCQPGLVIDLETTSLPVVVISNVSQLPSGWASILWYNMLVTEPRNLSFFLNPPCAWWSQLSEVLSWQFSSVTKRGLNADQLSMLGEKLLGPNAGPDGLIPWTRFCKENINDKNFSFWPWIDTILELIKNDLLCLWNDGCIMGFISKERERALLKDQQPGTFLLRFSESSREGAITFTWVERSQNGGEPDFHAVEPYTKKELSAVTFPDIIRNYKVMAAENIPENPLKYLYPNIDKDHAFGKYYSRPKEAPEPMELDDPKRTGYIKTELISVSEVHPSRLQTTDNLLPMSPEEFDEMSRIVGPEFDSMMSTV
Description: Inhibition of IL6-induced STAT1 phosphorylation at Y701 in CD4+ T lymphocytes isolated from C57BL/6J mouse preincubated for 2 hrs followed by activation with plate-bound anti-CD3/anti-CD28 and IL6 for 15 mins by Western blot analysis. The data set is classed as cell-based. The method, boiled down: as §1

Data set [4] deals with T3, Signal transducer and transcription activator 6 (Mus musculus) (UniProt P52633).
T3 sequence (whole entry): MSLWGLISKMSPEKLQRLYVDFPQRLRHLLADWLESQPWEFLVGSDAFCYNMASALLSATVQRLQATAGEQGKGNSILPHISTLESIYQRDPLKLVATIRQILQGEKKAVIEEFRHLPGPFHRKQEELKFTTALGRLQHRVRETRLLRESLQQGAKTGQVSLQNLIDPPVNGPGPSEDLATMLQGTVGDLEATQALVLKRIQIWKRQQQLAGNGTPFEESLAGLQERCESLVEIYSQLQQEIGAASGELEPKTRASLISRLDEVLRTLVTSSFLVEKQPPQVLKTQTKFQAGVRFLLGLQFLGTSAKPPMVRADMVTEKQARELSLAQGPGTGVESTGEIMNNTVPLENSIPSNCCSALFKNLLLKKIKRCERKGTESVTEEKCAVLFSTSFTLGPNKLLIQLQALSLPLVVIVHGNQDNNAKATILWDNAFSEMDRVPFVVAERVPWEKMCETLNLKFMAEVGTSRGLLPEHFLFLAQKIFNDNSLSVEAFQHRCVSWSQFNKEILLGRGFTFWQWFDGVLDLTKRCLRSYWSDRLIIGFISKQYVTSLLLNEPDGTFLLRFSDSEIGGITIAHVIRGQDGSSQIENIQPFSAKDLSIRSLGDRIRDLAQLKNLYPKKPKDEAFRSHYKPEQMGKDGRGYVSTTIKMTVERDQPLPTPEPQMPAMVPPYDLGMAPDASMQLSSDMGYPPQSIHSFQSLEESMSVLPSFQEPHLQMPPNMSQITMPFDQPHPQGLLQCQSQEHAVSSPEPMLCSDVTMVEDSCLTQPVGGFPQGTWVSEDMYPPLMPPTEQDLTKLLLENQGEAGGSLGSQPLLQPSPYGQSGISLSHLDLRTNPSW
Description: Inhibition of IL4-induced STAT6 phosphorylation at Y641 in CD4+ T lymphocytes isolated from C57BL/6J mouse preincubated for 2 hrs followed by activation with plate-bound anti-CD3/anti-CD28 and IL4 for 15 mins by Western blot analysis. The data set is classed as cell-based. The method, boiled down: as §1

In data set [5] the target is Signal transducer and activator of transcription 3 (Mus musculus) (UniProt P42227). Description: Inhibition of IL6-induced STAT3 phosphorylation at S727 in CD4+ T lymphocytes isolated from C57BL/6J mouse preincubated for 2 hrs followed by activation with plate-bound anti-CD3/anti-CD28 for 15 mins by Western blot analysis.
Chain of Signal transducer and activator of transcription 3 (Mus musculus) (P42227 whole entry): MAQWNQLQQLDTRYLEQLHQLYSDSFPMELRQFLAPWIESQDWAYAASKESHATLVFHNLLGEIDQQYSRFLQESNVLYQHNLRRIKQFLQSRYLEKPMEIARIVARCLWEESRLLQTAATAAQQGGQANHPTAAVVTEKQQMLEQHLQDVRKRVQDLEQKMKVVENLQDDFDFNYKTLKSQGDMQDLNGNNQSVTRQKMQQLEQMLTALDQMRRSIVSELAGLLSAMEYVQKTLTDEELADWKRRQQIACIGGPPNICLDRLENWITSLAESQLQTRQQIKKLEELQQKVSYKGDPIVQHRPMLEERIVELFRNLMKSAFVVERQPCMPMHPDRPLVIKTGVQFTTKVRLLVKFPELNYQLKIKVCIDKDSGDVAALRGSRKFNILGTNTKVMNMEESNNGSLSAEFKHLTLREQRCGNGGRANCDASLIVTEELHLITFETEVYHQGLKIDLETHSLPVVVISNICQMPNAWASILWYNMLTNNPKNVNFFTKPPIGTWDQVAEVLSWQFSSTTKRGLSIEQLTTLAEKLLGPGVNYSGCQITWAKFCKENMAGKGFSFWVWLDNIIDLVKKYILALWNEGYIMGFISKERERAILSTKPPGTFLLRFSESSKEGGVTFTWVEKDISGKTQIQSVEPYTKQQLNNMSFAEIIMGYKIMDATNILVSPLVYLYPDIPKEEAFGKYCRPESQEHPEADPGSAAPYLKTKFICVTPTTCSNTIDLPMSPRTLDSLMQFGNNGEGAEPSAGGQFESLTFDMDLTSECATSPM
A short description of data set [6]: Cytotoxicity against human BEAS2B cells assessed as cell viability after 72 hrs by MTS assay. It is filed as cell-based. The settings on record: beas-2b. The method, boiled down: (§3)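 Beas-2B seeded at 2000 cells/well; 10 mM DMSO stocks serially diluted in DMSO and equal amounts added to cultures; 72 h at 37 °C; medium replaced by 1:5 MTS/PBS, 1 h further incubation; viable cells read as optical density at 490 nm.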

Data set [7] in a line: Cytotoxicity against human BEAS2B cells assessed as cell viability at <=1 uM after 72 hrs by MTS assay. The data set is classed as cell-based. To be noted: beas-2b. In short, it runs like this: as §3
(In general: Formazan colour is commonly taken as a measure of viable cells.)

Data set [8] concerns the target T1, Signal transducer and activator of transcription 6 (Homo sapiens). Description: Inhibition of IL4-induced STAT6 phosphorylation in human MDA-MB-468 cells at 0.1 to 5 uM incubated for 2 hrs followed by stimulation with IL4 for 1 hr by Western blot assay. It is filed as cell-based. The method, boiled down:
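MDA-MB-468 breast cancer cells serum-starved, treated with prodrugs, then IL-4 stimulated; pSTAT6 read by Western blot.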

Data set [9] has the same target. Kind of data set: Inhibition of IL4-induced STAT6 phosphorylation at tyrosine 641 in human Beas-2B cells at 100 to 500 nM incubated for 2 hrs followed by stimulation with IL4 for 1 hr by Western blot assay. It is filed as cell-based. The method, boiled down: as §2
Data set [10] shares this target. Kind of data set: Inhibition of IL-13-stimulated STAT6 SH2 domain phosphorylation in human Beas-2B cells assessed as inhibition of CCL26 mRNA expression preincubated for 2 hrs followed by stimulation with IL-13 for 24 hrs by RT-PCR analysis.
Data set [11] shares this target. Description: Inhibition of IL-13-stimulated STAT6 SH2 domain phosphorylation in human Beas-2B cells assessed as inhibition of CCL26 mRNA expression at 100 nM preincubated for 2 hrs followed by stimulation with IL-13 for 24 hrs by RT-PCR analysis relative to control.
Data set [12] has the same target. Description: Inhibition of IL4-stimulated STAT6 phosphorylation at tyrosine 641 in human Beas-2B cells at 0.025 to 5 uM incubated for 2 hrs followed by stimulation with IL4 for 1 hr by Western blot assay. It is filed as cell-based. The method, boiled down:
as §2

Data set [13] shares this target. Description: Inhibition of IL4-induced STAT6 phosphorylation at tyrosine 641 in human Beas-2B cells at 50 to 100 nM incubated for 2 hrs followed by stimulation with IL4 for 1 hr by Western blot assay. It is filed as cell-based. In short, it runs like this:
as §2

Data set [14] deals with RAC-alpha serine/threonine-protein kinase (Homo sapiens) (UniProt P31749). Kind of data set: Inhibition of EGF-induced AKT phosphorylation at S473 in human MDA-MB-468 cells at 5 uM incubated for 2 hrs followed by stimulation with EGF for 1 hr by Western blot assay. The data set is classed as cell-based.

Take `CC(C)(C)C(=O)OCOP(=O)(OCOC(=O)C(C)(C)C)C(F)(F)c1ccc(/C=C/C(=O)N[C@H](C(=O)N2CCC[C@H]2C(=O)Nc2ccccc2)C(C)(C)C)cc1`: the inhibition result (in the data set listed under Mus musculus; in data set [3]; in data set [5]) was “inactive” in each case. Moreover, the inhibition entry in [1], in data set [2] and in [4] was “Active” throughout. The Activity entry in data set [6] was “Toxic”.
Take `CC(C)(C)C(=O)OCOP(=O)(OCOC(=O)C(C)(C)C)C(F)(F)c1ccc(/C=C/C(=O)N[C@H](C(=O)N2CCC[C@H]2C(=O)N(c2ccccc2)c2ccccc2)C(C)(C)C)cc1`: the inhibition result (in the data set filed under Mus musculus; in [8]; in [4]; in data set [9]) was “Active” in each case. In addition, the inhibition entry in [3] and in data set [5] was “inactive” in each case. Besides, the Activity result in data set [7] is given as “Non-toxic”.
As to `CC(C)(C)C(=O)OCOP(=O)(OCOC(=O)C(C)(C)C)C(F)(F)c1ccc(/C=C/C(=O)N[C@H](C(=O)N2CCC[C@H]2C(=O)N(c2ccccc2)c2ccc(I)cc2)C(C)(C)C)cc1`, the results for the inhibition result in data set [10] and in data set [11] were “Dose-dependent effect” and > 50%, respectively. The inhibition result in [3], in [4] and in [5] was “inactive” throughout.
Regarding `C/C(=C\C(=O)N[C@H](C(=O)N1CCC[C@H]1C(=O)N(C)C1CCCCC1)C(C)(C)C)c1ccc(C(F)(F)P(=O)(OCOC(=O)C(C)(C)C)OCOC(=O)C(C)(C)C)cc1`, the inhibition result (in the data set listed under Mus musculus; in data set [4]; in data set [12]) was “Active” throughout. Besides, the inhibition entry in data set [3] and in data set [5] was “inactive” each time. The Activity result in data set [6] is “Non-toxic”.
Turning to `CN(C(=O)[C@@H]1CCCN1C(=O)[C@@H](NC(=O)/C=C/c1ccc(C(F)(F)P(=O)(OCOC(=O)C(C)(C)C)OCOC(=O)C(C)(C)C)cc1)C(C)(C)C)c1ccccc1`, the inhibition entry (in the data set listed under Mus musculus; in [13]; in data set [8]; in data set [4]; in data set [14]) was “Active” throughout. Besides, the inhibition result in data set [3] and in [5] was “inactive” in each case. In addition, the Activity result in data set [7] and in [6] was “Non-toxic” in each case.
